Compounds with a hit are over-represented: about 1.8% of the library has one in this group of screens.
TNF necrop inh: inhibitors of TNF-alpha induced necroptosis in Jurkat FADD-/- cells; Jurkat FADD-/- TNF necroptosis rescue, ATP luminescence, 24 h; 0 = TNF only, 100 = no-TNF cells; activation (protection from cell death), % at 10 µM; 220,000 compounds, 0.068% hits; AID 463075;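 active = activation, meaning protection from cell death, of at least 50% relative to plate controls; inactive = activation below 50%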;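 note: necroptosis triggered by 40 ng/mL TNF-alpha added together with compound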
HSV replic up: HSV replication enhancement; maximum fold increase; HSV replication augmentation in cells, fold increase; 220,000 compounds, 0.005% hits; in the data active = maximum fold increase above about 1.5; tested in PC3 cells
Dynein cargo inh: dynein cargo transport inhibition | 220,000 compounds, 0.47% hits | z-score, hits read low | 3617.4 mouse cells, GR-EGFP nuclear translocation imaging; test concentration mostly 20 µM; stimulated with dexamethasone, 1 µM; stronger effect = lower value | AID 1381;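 active = plate z-score of nuclear minus cytoplasmic receptor signal below a set negative limit, without overly bright fluorescence or cell loss, cut at about -3.5 in these data, passing the limit was not always enough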;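 note: z-score of nuclear minus cytoplasmic ring GR-EGFP intensity difference per well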
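Also added: dexamethasone, 1.0 µM final. Medium: tet-free, stripped-serum medium. Detection: fixed, Hoechst-stained cells imaged at 10x for EGFP. Read-out: nuclear-to-cytoplasmic GR-EGFP distribution per well. Times: induction 48 h, compound 1 h, agonist 30 min.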
Furin inhibitor: human furin inhibition. P09958. purified furin, fluorogenic substrate cleavage. inhibition, % at 20 µM or 30 µM. 220,000 compounds, 0.061% hits. AID 463115; in the data active = inhibition above about 25%
Target sequence (P09958 108-714 limits assumed): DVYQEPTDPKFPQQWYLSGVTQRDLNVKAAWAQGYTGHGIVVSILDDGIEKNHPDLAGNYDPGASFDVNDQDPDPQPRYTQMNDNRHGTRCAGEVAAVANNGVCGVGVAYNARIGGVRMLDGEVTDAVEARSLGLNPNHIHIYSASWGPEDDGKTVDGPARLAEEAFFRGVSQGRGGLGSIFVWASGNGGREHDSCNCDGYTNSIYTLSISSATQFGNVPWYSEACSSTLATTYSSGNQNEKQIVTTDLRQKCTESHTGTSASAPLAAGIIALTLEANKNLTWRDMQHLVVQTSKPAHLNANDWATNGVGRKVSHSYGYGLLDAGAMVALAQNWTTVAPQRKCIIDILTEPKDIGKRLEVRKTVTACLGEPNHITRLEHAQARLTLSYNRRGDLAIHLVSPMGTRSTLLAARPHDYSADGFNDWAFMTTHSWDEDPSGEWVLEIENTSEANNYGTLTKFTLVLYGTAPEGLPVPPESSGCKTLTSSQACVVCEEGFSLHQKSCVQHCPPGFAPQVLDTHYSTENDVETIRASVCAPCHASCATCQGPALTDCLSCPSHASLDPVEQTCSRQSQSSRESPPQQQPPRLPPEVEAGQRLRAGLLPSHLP
L929 necroptosis: blocks zVAD induced death of L929 cells. L929 zVAD necroptosis rescue, ATP luminescence, 24 h; with zVAD 60 µM. 220,000 compounds, 0.38% hits. viability rescue, % at 10 µM;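 active = activation, scaled between plate controls, above about 75%, limit read from the data; inactive = activation under that limit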;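 note: 0% = zVAD with DMSO and 100% = DMSO alone without zVAD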
Autophagy HCS: autophagy modulation, high-content screen. 190,000 compounds, 0.98% hits. calls only at 10 µM (by protocol). MEF GFP-LC3 puncta imaging; test concentration mostly 10 µM;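 active = percentage of spot-positive cells more than 3 SD above its plate mean, without a fluorescence outlier flag or 80% toxicity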;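 note: spot-positive cell cutoff set from DMSO-treated cells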
Active calls of the source: *; i = inactive; . = no result given; + = active, no number.

SMILES | TNF necrop inh | HSV replic up | Dynein cargo inh | Furin inhibitor | L929 necroptosis | Autophagy HCS
COc1ccc2nc(N3CCCCC3)c(C#N)cc2c1 | 0 | i | 1.7 | -9 | 0 | i
N#Cc1cnc(N)c(Br)c1 | 0 | i | 0.059 | -35 | 10 | i
O=C(CCN1CCN(c2ccccc2)CC1)N/N=C/c1ccccc1OC(F)F | 1 | i | 0.14 | -7 | 2 | +
CN1CCN(c2ccc(NC(=O)c3cccc(OCc4ccccc4)c3)cc2)CC1 | 2 | . | -1.1 | -16 | 0 | +
CCC1=Nc2cc(C(=O)NCCCOC(C)C)ccc2Sc2ccccc21 | 0 | i | 0.15 | -24 | 1 | +
O=C(CCCOc1ccc(Cl)cc1Cl)n1nnc2ccccc21 | 0 | i | -1.1 | -12 | 1 | i
CCN(CC)S(=O)(=O)c1ccc2c3c(cccc13)C(=O)N2 | -2 | i | -0.77 | -22 | 2 | +
O=C1NC(Cc2c[nH]c3ccccc23)C(=O)N1CCOc1ccc(F)cc1 (stereo not given) | 65* | i | 0.01 | -7 | 7 | i
CCCCN(CC)S(=O)(=O)c1ccc(C(=O)N(CCCN(C)C)c2nc3cc(C)cc(C)c3s2)cc1 | -7 | i | 2.9 | -2 | 0 | +
Clc1cccc(N/N=C(\Cc2nc3ccccc3[nH]2)c2ccccc2)c1 | 4 | i | 0.4 | -11 | 1 | i
CCOC(=O)c1nc2sc(C)c(C)c2c(=O)[nH]1 | 0 | i | -0.33 | -84 | 0 | i
CC1=CC(C)(C)Nc2ccc(OC(=O)c3ccco3)cc21 | -8 | i | -1.3 | -5 | 5 | i
O=C1c2ccccc2C(O)N1CCN1CCOCC1 (stereo not given) | 1 | i | 1.1 | -14 | 0 | .
CCN1C(=O)CCC(C(=O)O)C1c1ccc(OC)cc1 (stereo not given) | 1 | i | 0.41 | -12 | 0 | .
CCN(CC)c1ccc(/C=N/N(c2ccccc2)c2ccccc2)c(O)c1 | -1 | i | -0.2 | -6 | 0 | i
COc1ccc(C(=O)c2cc([N+](=O)[O-])ccc2N2CCN(C)CC2)cc1 | -3 | i | 2 | -5 | -3 | +
OC(CNCc1ccccc1C(F)(F)F)C(F)(F)F (stereo not given) | 1 | i | 2.7 | -9 | 1 | i
CC(C)CN1C(=O)/C(=C(/C#N)C(=O)NC2CCCCC2)c2ccccc21 | -8 | i | -0.092 | -19 | 2 | i
Cc1nn(C)c2nc(-c3cccs3)cc(C(F)(F)F)c12 | 3 | i | -0.77 | -35 | 4 | i
N#CC1=C(SCC(=O)Nc2ccccc2)NC(=O)CC1c1ccco1 (stereo not given) | -6 | i | 1.2 | -8 | . | +
COc1ccc(-c2n(CC(=O)OC3CC(C)CCC3C(C)C)c3ccccc3[n+]2C)cc1 (stereo not given) | -10 | i | 0.98 | -31 | 11 | +
Fc1ccccc1Nc1nc(NCc2ccco2)nc(N2CCOCC2)n1 | 2 | i | 0.9 | 5 | 4 | i
CCNC(=S)N/N=C(\C)c1ccc(N2CCOCC2)cc1 | 0 | i | 1.1 | -1 | -1 | +
O=C(CCc1nc(-c2cccs2)no1)NCc1ccc(F)cc1Cl | 0 | i | -0.1 | -18 | 1 | +
CCc1cccc(CC)c1N(COC)C(=O)Cn1ccccc1=N | 2 | i | 0.11 | -21 | 0 | +
SMILES | TNF necrop inh | HSV replic up | Dynein cargo inh | Furin inhibitor | L929 necroptosis | Autophagy HCS
COc1ccc(C2C(C(=O)Nc3cccnc3)=C(C)Nc3nc(-c4cccs4)nn32)cc1OC (stereo not given) | 0 | i | -0.052 | -8 | 1 | .
Oc1c(C=NCc2ccc(F)cc2)[nH]c2ccc(Br)c(Cl)c12 | -5 | i | -3.1 | -13 | 0 | +
CCNC(=O)CON=C1c2ccccc2-c2ccccc21 | 0 | i | -0.053 | -24 | 2 | +
O=c1[nH]c2ccc(F)cc2[nH]c1=O | 1 | i | 0.42 | -18 | 3 | +
Cc1ccc2[nH]c(O)c(N=NC(=O)C(C)n3cnc4ccccc4c3=O)c2c1 (stereo not given) | 8 | i | -0.17 | -1 | 2 | i
CCNC(=O)C1CC(=O)N(Cc2ccc3c(c2)OCO3)C(=Nc2ccc(F)cc2)S1 (stereo not given) | 0 | i | 1.1 | 32* | 1 | i
Clc1ccccc1-c1nc2ccccc2c2nc3ccccc3n12 | 2 | i | 0.0022 | -18 | 1 | +
Cc1nn(C)c(Sc2ccccc2N)c1[N+](=O)[O-] | -2 | i | 0.26 | -16 | 2 | i
CC(=O)Nc1ncc(Cc2cc(Cl)ccc2Cl)s1 | -13 | i | 0.8 | -13 | -4 | +
Cc1cccc(-n2c(-c3ccco3)nc3nc4ccccc4nc32)c1 | -3 | . | 0.56 | -19 | 1 | i
COC(=O)c1cn(CCOc2ccccc2OC)c2ccccc12 | -3 | i | -0.3 | -7 | 0 | i
CSc1nc2ccccc2cc1/C=C(\C#N)c1cccc(Cl)c1 | -15 | i | -10 | -15 | 1 | +
O=C(NCCN1CCOCC1)c1ccc2c(c1)N(Cc1ccccc1F)C(=O)c1ccccc1S2 | 2 | i | 0.6 | -12 | 0 | +
COCCCNC(=S)NCCNc1nc2c(C)c(C)ccc2cc1C#N | 0 | i | -0.54 | -28 | 1 | i
O=C(O)C1CCN(c2ccccc2[N+](=O)[O-])CC1 | 0 | i | 0.66 | -5 | -1 | i
COc1ccc(C2C(C#N)=C(C)NC3=C2C(=O)c2ccccc23)cc1 (stereo not given) | -7 | i | -0.64 | -20 | 0 | i
O=c1[nH]c(-c2ccccc2F)nc2c1sc(=S)n2Cc1ccccc1 | 0 | i | -0.061 | -1 | 3 | +
Cc1nc2cc(NC(=O)NCc3ccc4c(c3)OCO4)ccc2o1 | -1 | i | 1.1 | -9 | 0 | i
CCOC(=O)c1sc2nc(CSc3ccccc3)nc(N3CCC(C(N)=O)CC3)c2c1C | 6 | i | -0.32 | -18 | 3 | i
Cc1cc(=O)oc2cc(NC(=O)c3cc4ccccc4o3)ccc12 | 1 | . | 0.053 | -3 | 2 | +
Nc1c(C(=O)Nc2ccc(S(=O)(=O)N3CCCC3)cc2)sc2nc3cc4c(cc3cc12)CCC4 | 4 | . | -2.5 | -12 | 10 | +
COc1ccccc1/C=C/C(=O)c1c2c(c(C)[nH]c1=O)CCCC2 | -20 | i | -2.5 | -4 | 66 | +
COC(=O)c1ccc2c(=O)n(CC3CCCO3)c(SCC(=O)Nc3ccccc3OC)nc2c1 (stereo not given) | 2 | i | 0.3 | -16 | 0 | +
